Published values gathered from unrelated publications.
Protocols differ between the studies behind these lines.
Target: Interleukin-1 receptor-associated kinase 4 (IRAK4, Homo sapiens, UniProt Q9NWZ3)

| SMILES | test | conditions | endpoint | value |
| --- | --- | --- | --- | --- |
| C[C@@]1(Cc2ccc(C#N)cc2)C(=O)N(c2cc(Cl)cc(Cl)c2)c2ncc(C(=O)NC3(c4nc(C5CCC5)no4)CC3)n21 | cell-free assay, competition with immobilised ligand | 1 µM | remaining binding | 100% |
| CCN(CC)CCNC(=O)c1c(C)[nH]c(/C=C2\C(=O)Nc3ccc(F)cc32)c1C | enzyme activity, inhibitor | 10 µM | inhibition | 89% |
| O=C1NC(=O)c2cc(Nc3ccc(F)cc3)c(Nc3ccc(F)cc3)cc21 | cell-free assay | 0.5 µM | remaining signal | 98.1% |
| C[C@H](c1cccc(C#N)c1)n1cc(Cl)cc(C(N)=O)c1=N | cell-free assay, competition with immobilised ligand | 1 µM | remaining binding | 82% |
| C=CC(=O)Nc1cc(Nc2nccc(Nc3cc(Cl)c(F)cc3C(C)(C)O)n2)c(OC)cc1N1CC[C@@H](N(C)C)C1 | enzyme activity, inhibitor | 1 µM | inhibition | 24% |
| COc1cc2nccc(Oc3ccc(NC(=O)c4c5n(n(-c6ccc(F)cc6)c4=O)CCCC5)cc3)c2cc1OC | enzyme activity, inhibitor | 0.1 µM | inhibition | -19% |
| CN(C)C1CCN(CC#Cc2nn(C3CCCC3)c3nc(NCc4ccccc4)ncc23)C1 (centres unmarked) | enzyme activity, inhibitor, FRET | 1 µM | inhibition | 3% |
| Cc1ccc(C(=O)Nc2ccc(CN3CCN(C)CC3)c(C(F)(F)F)c2)cc1C#Cc1cnc2cccnn12 | enzyme activity, inhibitor | 23.5 nM | remaining activity | 91% |
| Cn1c(=O)n(-c2ccc(C(C)(C)C#N)cc2)c2c3cc(-c4cnc5ccccc5c4)ccc3ncc21 | enzyme activity, inhibitor | 10 µM | remaining activity | 78% |
| O=C(Nc1cnn(-c2csc(C(=O)NC3COC3)c2)c1)Nc1c(F)cccc1Cl | enzyme activity, inhibitor | 5 µM | remaining activity | 97.8% |
| CCc1ccccc1C(=O)Nc1n[nH]c2c(C)c(F)c(C3C(C#N)=C(C)N(C)C(C)=C3C#N)cc12 | cell-free assay, competition with immobilised ligand | 1 µM | remaining binding | 100% |
| CCCS(=O)(=O)Nc1ccc(F)c(C(=O)c2c[nH]c3ncc(-c4ccc(Cl)cc4)cc23)c1F | enzyme activity, inhibitor | 1 µM | inhibition | < 10% |
| FC(F)(F)Oc1cccc(-c2cnc3ccc(-c4ccncc4)nn23)c1 | enzyme activity, inhibitor, radiometric | 1 µM | activity vs control | 12% |
| Cc1cc(NC(=O)c2cccc3cc(-c4cccc5[nH]nc(N)c45)ccc23)ccc1F | enzyme activity, inhibitor | 0.1 µM | activity vs control | 99% |
| Nc1ncnc2occ(-c3ccc(NC(=O)Nc4cc(C(F)(F)F)ccc4F)cc3)c12 | cell-free assay, inhibitor | 20 µM | remaining signal | 46% |
| O=C(Nc1cnn(-c2csc(C(=O)NC3COC3)c2)c1)Nc1ccccc1Cl | enzyme activity, inhibitor | 5 µM | remaining activity | 92.1% |
| c1ccc(N2CCN(Cc3nc4ccccc4[nH]3)CC2)nc1 | binding, competition with immobilised ligand | 1 µM | remaining binding | 100% |
| CC(C)(C)c1nc2c(s1)c1nc(N)ncc1c1ccc(NS(=O)(=O)c3c(F)cccc3F)c(F)c12 | enzyme activity, inhibitor, radiometric | 1 µM | remaining activity | 90% |
| CCC(=O)N[C@H]1CC[C@@H](C(=O)N(C)c2ccc(-c3nc4ccccc4o3)cc2)C1 | cell-free assay, competition with immobilised ligand | 1 µM | remaining binding | 87% |
| Cc1ccc(Nc2nccc(N(C)c3ccc4c(C)n(C)nc4c3)n2)cc1S(N)(=O)=O | enzyme activity, inhibitor | 0.5 µM | remaining activity | 98.4% |
| CS(=O)(=O)Nc1cccc(-c2csc(NC(=O)CSc3nc4nccnc4c(=O)n3CCc3ccccc3)n2)c1 | enzyme activity, inhibitor | 10 µM | inhibition | 7% |
| Cc1ccc(NC(=O)c2ccc(C)c(C(F)(F)F)c2)cc1C#Cc1nn(C2CCC(O)CC2)c2ncnc(N)c12 (centres unmarked) | cell-free assay | 10 µM | remaining signal | 101% |
| COc1ccc(COc2ccc(Cc3cnc(N)nc3N)cc2OC)cc1 | cell-free assay | 0.5 µM | remaining signal | 110% |
| CC1=C(C#N)C(c2ccc3c(c2)c(NC(=O)c2ccccc2C)nn3C)C(C#N)=C(C)N1 | cell-free assay, competition with immobilised ligand | 1 µM | remaining binding | 7.5% |
| COc1cc2ncnc(Nc3ccc(Oc4ccccc4)cc3C)c2cc1OC | enzyme activity, inhibitor | 1 µM | inhibition | 0% |
| Nc1cnc(N2CCc3cc(S(=O)(=O)Nc4c(F)cc(Cl)cc4F)cc(N4CCCC4=O)c32)nc1 | cell-free assay, competition with immobilised ligand | 1 µM | remaining binding | 100% |
| Oc1cccc(-c2nc(N3CCOCC3)c3oc4ncccc4c3n2)c1 | enzyme activity, inhibitor | 10 µM | remaining activity | 119% |
| CO[C@@H](C)c1c(Nc2ccc([C@H](N(C)C(=O)C3CCS(=O)(=O)CC3)C(F)(F)F)cc2)cnc2cc(Cl)nn12 | cell-free assay, competition with immobilised ligand | 1 µM | remaining binding | 88% |
| N#CCCc1ccc2c(c1)-c1[nH]c3ccc([N+](=O)[O-])cc3c1CC(=O)N2 | cell-free assay | 0.5 µM | remaining signal | 155% |
